Source: ChEMBL document CHEMBL3351780, “Novel hybrids of metronidazole and quinolones: synthesis, bioactive evaluation, cytotoxicity, preliminary antimicrobial mechanism and effect of metal ions on their transportation by human serum albumin” (Eur J Med Chem, 2014)
Converted amounts (≈) assume the structure as drawn.

How the values were obtained:
Format in all cases: functional
[1] = test system: Micrococcus luteus; assay: Antibacterial activity against Micrococcus luteus by two-fold serial dilution method
How it was run: (§1)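 Standard two-fold serial dilution in 96-well microtest plates following NCCLS. Top dilutions printed as 32, 16, 8, 4, 2, 1, 0.5 ug/mL. Wells inoculated and held at 37 °C for 24 h. Growth judged visually and by spectrophotometer, in triplicate. MIC is the lowest concentration giving complete growth inhibition.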

[2] = test system: Staphylococcus aureus; assay: Antibacterial activity against methicillin-resistant Staphylococcus aureus N315 by two-fold serial dilution method
How it was run: (§2)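 MIC read as the lowest concentration giving complete growth inhibition. Two-fold serial dilutions were made in 96-well plates following NCCLS, giving a series down to 0.5 µg/mL (…32, 16, 8, 4, 2, 1, 0.5). Plates were inoculated and incubated at 37 °C for 24 h. A DMSO-with-inoculum control without drug was included. Growth was monitored visually and spectrophotometrically, in triplicate.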

[3] = test system: Staphylococcus aureus; assay: Antibacterial activity against Staphylococcus aureus ATCC 25923 by two-fold serial dilution method; how it was run: as §1
[4] = test system: Bacillus spizizenii; assay: Antibacterial activity against Bacillus subtilis ATCC 6633 by two-fold serial dilution method; how it was run: as §1
[5] = test system: Pseudomonas aeruginosa; assay: Antibacterial activity against Pseudomonas aeruginosa by two-fold serial dilution method; how it was run: as §1
[6] = test system: Escherichia coli; assay: Antibacterial activity against Escherichia coli DH52 by two-fold serial dilution method; how it was run: as §1
[7] = test system: Shigella dysenteriae; assay: Antibacterial activity against Shigella dysenteriae by two-fold serial dilution method; how it was run: as §2
[8] = Antibacterial activity against Eberthella typhosa by two-fold serial dilution method; how it was run: as §2
[9] = test system: Cyberlindnera jadinii; assay: Antifungal activity against Candida utilis after 24 hrs by microbroth dilution method; conditions: Williopsis jadinii
How it was run: (§3)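 Spore suspension prepared in sterile distilled water from one-day-old cultures on Sabouraud agar, final 1-5 x 10^3 spores/mL. Compounds were serially diluted in RPMI 1640 to give eleven dilutions. Incubation at 35 °C for 24 h. Growth read visually and spectrophotometrically, in triplicate. MIC is the lowest concentration with complete inhibition.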

[10] = test system: Saccharomyces cerevisiae; assay: Antifungal activity against Saccharomyces cerevisiae after 24 hrs by microbroth dilution method; how it was run: as §3
[11] = test system: Candida albicans; assay: Antifungal activity against Candida albicans ATCC 76615 after 24 hrs by microbroth dilution method; conditions: ATCC 76615, 24 h; how it was run: as §3
[12] = test system: Pichia norvegensis; assay: Antifungal activity against Candida mycoderma after 24 hrs by microbroth dilution method

Row | SMILES | MIC [1] [µg/mL] | MIC [2] [µg/mL] | MIC [3] [µg/mL] | MIC [4] [µg/mL] | MIC [5] [µg/mL] | MIC [6] [µg/mL] | MIC [7] [µg/mL] | MIC [8] [µg/mL] | MIC [9] [µg/mL] | MIC [10] [µg/mL] | MIC [11] [µg/mL] | MIC [12] [µg/mL]
1 | CCOC(=O)c1cn(CC(O)Cn2cnc([N+](=O)[O-])c2)c2c(F)cc(F)cc2c1=O (racemic) | 4 (≈ 9.47 µM) | 32 (≈ 75.8 µM) | 4 (≈ 9.47 µM) | 8 (≈ 18.9 µM) | 4 (≈ 9.47 µM) | 8 (≈ 18.9 µM) | 16 (≈ 37.9 µM) | 2 (≈ 4.74 µM) | 64 (≈ 152 µM) | 128 (≈ 303 µM) | 32 (≈ 75.8 µM) | 16 (≈ 37.9 µM)
2 | CCOC(=O)c1cn(CC(O)Cn2c([N+](=O)[O-])cnc2C)c2ccc(C)cc2c1=O (racemic) | 16 (≈ 38.6 µM) | 8 (≈ 19.3 µM) | 8 (≈ 19.3 µM) | 8 (≈ 19.3 µM) | 8 (≈ 19.3 µM) | 4 (≈ 9.65 µM) | 4 (≈ 9.65 µM) | 8 (≈ 19.3 µM) | 256 (≈ 618 µM) | 4 (≈ 9.65 µM) | 2 (≈ 4.83 µM) | 256 (≈ 618 µM)
3 | CCOC(=O)c1cn(CC2CO2)c2ccc(F)cc2c1=O (racemic) |  |  |  | 64 (≈ 220 µM) |  |  |  | 8 (≈ 27.5 µM) |  |  |  | 8 (≈ 27.5 µM)
4 | CCOC(=O)c1cn(CC(O)Cn2c([N+](=O)[O-])cnc2C)c2c(F)cccc2c1=O (racemic) | 8 (≈ 19.1 µM) | 8 (≈ 19.1 µM) | 32 (≈ 76.5 µM) | 16 (≈ 38.2 µM) | 16 (≈ 38.2 µM) | 16 (≈ 38.2 µM) | 8 (≈ 19.1 µM) | 4 (≈ 9.56 µM) | 512 (≈ 1220 µM) | 256 (≈ 612 µM) | 128 (≈ 306 µM) | 128 (≈ 306 µM)
5 | CCOC(=O)c1cn(CC(O)Cn2c([N+](=O)[O-])cnc2C)c2cc(C(F)(F)F)ccc2c1=O (racemic) | 4 (≈ 8.54 µM) | 8 (≈ 17.1 µM) | 4 (≈ 8.54 µM) | 16 (≈ 34.2 µM) | 8 (≈ 17.1 µM) | 2 (≈ 4.27 µM) | 2 (≈ 4.27 µM) | 4 (≈ 8.54 µM) | 128 (≈ 273 µM) | 8 (≈ 17.1 µM) | 8 (≈ 17.1 µM) | 32 (≈ 68.3 µM)
6 | CCOC(=O)c1cn(CC(O)Cn2c([N+](=O)[O-])cnc2C)c2c(Cl)cc(Cl)cc2c1=O (racemic) | 16 (≈ 34.1 µM) | 32 (≈ 68.2 µM) | 16 (≈ 34.1 µM) | 8 (≈ 17 µM) | 16 (≈ 34.1 µM) | 16 (≈ 34.1 µM) | 8 (≈ 17 µM) | 8 (≈ 17 µM) | 256 (≈ 546 µM) | 128 (≈ 273 µM) | 64 (≈ 136 µM) | 64 (≈ 136 µM)
